Experiment [1] concerns L1210. Nature of the experiment: Tested for the inhibition of L1210 cell proliferation. The class given is functional, cell-based. The note with it: Mus musculus. A digest of the protocol:
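L1210 cells were grown in RPMI 1640 with 10% FCS, 2 mM L-glutamine and 10 mM HEPES (pH 7.4). Exponential-phase cells (10^5 cells/mL) were exposed for 24 h to 5 drug concentrations in triplicate, then pulsed 3 h with 0.5 µCi/mL [3H]thymidine. Cells were harvested onto filters and counted. IC50 is 50% inhibition of incorporation versus untreated cells, given as the mean of 2–5 independent experiments.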

Experiment [2] deals with P388. The experiment can be described thus: Compound was tested for T/C range at optimal dose of 0.25 mg/kg for antitumor activity against P388 leukemia cells in mice. The class given is functional, Mus musculus.
For experiment [3], the system named is P388. Nature of the experiment: Long-term survivors (LTS) for 60 days at optimal dose of 0.25 mg/kg for antitumor activity against P388 leukemia cells in 6 mice. Type of experiment: functional, Mus musculus.
For experiment [4], the target named is Tubulin. Nature of the experiment: The compound tested for the inhibition of tubulin polymerization. The class given is functional. A digest of the protocol:
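Tubulin was partially purified from dog brain by polymerization/depolymerization cycles and used at 0.5 mg/mL. Compounds were added in DMSO (10 µL per 500 µL reaction) at 10^-6 to 10^-9 M, with DMSO-only controls. Polymerization was followed by turbidity at 350 nm. Rates from two separate experiments were plotted against concentration, and IC50 was read graphically.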

Experiment [5] deals with P388. Nature of the experiment: Compound was tested for T/C range at optimal dose of 1.5 mg/kg for antitumor activity against P388 leukemia cells in mice. Type of experiment: functional, Mus musculus.
Experiment [6] relates to P388. Nature of the experiment: Long-term survivors (LTS) for 60 days at optimal dose of 1.5 mg/kg for antitumor activity against P388 leukemia cells in 6 mice. Type of experiment: functional, Mus musculus.
Experiment [7] has as its system P388. Nature of the experiment: Compound was tested for T/C range at optimal dose of 8.00 mg/kg for antitumor activity against P388 leukemia cells in mice. Type of experiment: functional, Mus musculus.
Experiment [8] deals with P388. The experiment can be described thus: Long-term survivors (LTS) for 60 days at optimal dose of 8.00 mg/kg for antitumor activity against P388 leukemia cells in 5 mice. The class given is functional, Mus musculus.
Experiment [9] relates to P388. Nature of the experiment: Compound was tested for T/C range at optimal dose of 3.0 mg/kg for antitumor activity against P388 leukemia cells in mice; value ranges from 157-203. Type of experiment: functional, Mus musculus.
The subject of experiment [10] is P388. Nature of the experiment: Long-term survivors (LTS) for 60 days at optimal dose of 3.0 mg/kg for antitumor activity against P388 leukemia cells in 45 mice. Type of experiment: functional, Mus musculus.

As for `CCOP(=O)(OCC)[C@H](C)NC(=O)[C@@]1(O)[C@H](O)[C@]2(CC)C=CCN3CC[C@@]4(c5cc([C@@]6(C(=O)OC)C[C@@H]7CN(CCc8c6[nH]c6ccccc86)C[C@](O)(CC)C7)c(OC)cc5N(C)[C@@H]14)[C@@H]32`, the results for the IC50 in experiment [1] and in experiment [4] were 0.4 nM and 200 nM, respectively. Also, in experiment [2], the T/C (commonly the result in the treated group divided by that in the control group, in per cent) is reported as 342%. In experiment [3], this compound displayed an LTS of 2.
Consider `CCOP(=O)(OCC)C(CC(C)C)NC(=O)[C@@]1(O)[C@H](O)[C@]2(CC)C=CCN3CC[C@@]4(c5cc([C@@]6(C(=O)OC)C[C@@H]7CN(CCc8c6[nH]c6ccccc86)C[C@](O)(CC)C7)c(OC)cc5N(C)[C@@H]14)[C@@H]32` (mixture of isomers), for which, in experiment [1], half-maximal inhibition (IC50) required 3.13 nM. The T/C in experiment [5] was determined as 261%. In addition, the LTS in experiment [6] turned out to be 1.
As for `CCOP(=O)(OCC)[C@H](Cc1ccccc1)NC(=O)[C@@]1(O)[C@H](O)[C@]2(CC)C=CCN3CC[C@@]4(c5cc([C@@]6(C(=O)OC)C[C@@H]7CN(CCc8c6[nH]c6ccccc86)C[C@](O)(CC)C7)c(OC)cc5N(C)[C@@H]14)[C@@H]32`, the IC50 (commonly the concentration needed to halve the response being measured) in [1] was determined as 9.64 nM. Besides, the T/C in [7] stood at 229%. Besides, the LTS in experiment [8] worked out at 0.
In experiment [1], `CC[C@]1(O)C[C@@H]2CN(CCc3c([nH]c4ccccc34)[C@@](C(=O)OC)(c3cc4c(cc3OC)N(C)[C@H]3[C@@](O)(C(=O)OC)[C@H](OC(C)=O)[C@]5(CC)C=CCN6CC[C@]43[C@@H]65)C2)C1` [VINBLASTINE] displayed a 50% inhibitory concentration (IC50) of 3.15 nM. Also, the T/C in experiment [9] stood at 157%. In [10], this compound yielded an LTS of 2.
